# Measured values taken from ChEMBL document CHEMBL1147088, “Small molecule obatoclax (GX15-070) antagonizes MCL-1 and overcomes MCL-1-mediated resistance to apoptosis” (Proc Natl Acad Sci U S A, 2007).
# pIC50, pKi: −log10 of the molar value. Active and inactive are the calls of the source. The calls are words filed in the database; no cut-off is given here.
# Assays:
# [1] = target: Apoptosis regulator Bcl-2 (Homo sapiens, UniProt P10415); test: Binding affinity to BCL2
# Saccharomyces cerevisiae = test: Growth inhibition of Saccharomyces cerevisiae W301; assay type: functional, organism-based
# Procedure, shortened: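 W301 yeast transformed with BCL-family/BAX/BAK or control vectors, then grown in synthetic complete medium with 2% raffinose and 2% galactose. Seeded at 0.01 OD units and shaken 48 h at 30°C. Compound or vehicle was added to growth medium with final DMSO 0.67%. Cell density was the read-out, and IC50 values were recorded.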
# Eu-Myc [2] = test: Induction of apoptosis in mouse Eu-Myc cells overexpressing MCL1 assessed as inhibition of colony formation at 1 uM; assay type: functional, cell-based
# Eu-Myc [3] = test: Induction of apoptosis in mouse Eu-Myc cells overexpressing BCL2 assessed as inhibition of colony formation at 1 uM; assay type: functional, cell-based
# Eu-Myc [4] = test: Induction of apoptosis in mouse Eu-Myc cells overexpressing A1 assessed as inhibition of colony formation at 1 uM; assay type: functional, cell-based
# KB [5] = test: Cytotoxicity against BCL2 overexpressing human KB cells transfected with MCL1 siRNA assessed as annexin 5 reactivity at 0.5 uM after 72 hrs by flow cytometry; assay type: functional
# KB [6] = test: Cytotoxicity against BCL2 overexpressing human KB cells transfected with MCL1 siRNA assessed as propidium iodide uptake at 0.5 uM after 72 hrs by flow cytometry; assay type: functional
# KB [7] = test: Cytotoxicity in human KB cells overexpressing BCL2 at 0.1 uM; assay type: functional, cell-based
# KB [8] = test: Cytotoxicity in human KB cells overexpressing BCL2 at 0.5 uM; assay type: functional, cell-based
# KB [9] = test: Cytotoxicity in human siRNA-mediated-MCL1-kncok down KB cells overexpressing BCL2 at 0.5 uM; assay type: functional, cell-based
# KB [10] = test: Cytotoxicity against BCL2 overexpressing human KB cells transfected with luciferase siRNA assessed as propidium iodide uptake at 0.5 uM after 72 hrs by flow cytometry; assay type: functional
# KB [11] = test: Cytotoxicity against BCL2 overexpressing human KB cells transfected with luciferase siRNA assessed as annexin 5 uptake at 0.5 uM after 72 hrs by flow cytometry; assay type: functional
# Apoptosis regulator Bcl-2, sequence (P10415 whole entry): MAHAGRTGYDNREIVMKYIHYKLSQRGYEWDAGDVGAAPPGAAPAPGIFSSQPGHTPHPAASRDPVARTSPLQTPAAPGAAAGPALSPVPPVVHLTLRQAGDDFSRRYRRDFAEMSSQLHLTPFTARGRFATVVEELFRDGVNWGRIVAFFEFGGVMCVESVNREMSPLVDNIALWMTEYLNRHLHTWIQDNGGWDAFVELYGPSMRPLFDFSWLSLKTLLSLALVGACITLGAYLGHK
structure (smiles),measurement,setting,value
COC(=O)NC(CCSC)C(=O)Oc1ccc(Nc2nc3c(s2)C(=O)c2ccccc2C3=O)cc1 (stereo unspecified),pKi,[1],5.89
O=C(O[C@@H]1Cc2c(O)cc(O)cc2O[C@@H]1c1cc(O)c(O)c(O)c1)c1cc(O)c(O)c(O)c1 [EPIGALOCATECHIN GALLATE],pKi,[1],6.63
Oc1cc(O)c2c(c1)O[C@H](c1ccc(O)c(O)c1)[C@H](O)C2 [(-)-EPICATECHIN],pKi,[1],< 4.00
CCCC[C@H]1C(=O)O[C@H](C)[C@H](NC(=O)c2cccc(NC=O)c2O)C(=O)O[C@@H](C)[C@@H]1OC(=O)CC(C)C [ANTIMYCIN A3],pKi,[1],6.08
O=C(O[C@@H]1Cc2c(O)cc(O)cc2O[C@@H]1c1ccc(O)c(O)c1)c1cc(O)c(O)c(O)c1 [EPICATECHIN GALLATE],pKi,[1],6.64
COc1cccc2c1C(=O)c1c(O)c3c(c(O)c1C2=O)C[C@@](O)(C(=O)CO)C[C@@H]3O[C@H]1C[C@H](N)[C@H](O)[C@H](C)O1 [DOXORUBICIN],pIC50,Saccharomyces cerevisiae,5.00
CN(C)CC[C@H](CSc1ccccc1)Nc1ccc(S(=O)(=O)NC(=O)c2ccc(N3CCN(Cc4ccccc4-c4ccc(Cl)cc4)CC3)cc2)cc1[N+](=O)[O-] [ABT 737],Activity,Eu-Myc [2],inactive
same,Activity,Eu-Myc [3],Active
same,Activity,Eu-Myc [4],inactive
same,Activity,KB [5],58%
same,Activity,KB [6],72%
same,Activity,KB [7],inactive
same,Activity,KB [8],inactive
same,Activity,KB [9],Active
same,Activity,KB [10],9%
same,Activity,KB [11],8%
